Assay results taken from ChEMBL document CHEMBL3593239, “PABA/NO lead optimization: Improved targeting of cytotoxicity to glutathione S-transferase P1-overexpressing cancer cells” (Bioorg Med Chem, 2015).
Activity calls are given as the source filed them. The calls are words filed in the database; no cut-off is given here.

Key:
U-937 = experiment: Cytotoxicity against human U937 cells assessed as growth inhibition after 72 hrs by MTT assay; format: functional, cell-based; conditions: U-937, 72 h
Summary of the method: (§1)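 HL-60 and U937 cells from ATCC, grown per supplier protocol, seeded and exposed to increasing concentrations for 72 h. Viability was read with a Promega assay run per the manufacturer's protocol. Six repeats per concentration, three independent experiments. IC50 derived by curve fitting.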

[1] = Stability of the compound in phosphate buffer assessed as pseudo-first order rate constant at pH 7.4 at 37 degC by HPLC trapping method in presence of GSH; format: physicochemical
[2] = target: T1, Glutathione S-transferase A1 (Homo sapiens, UniProt P08263); experiment: Drug metabolism in phosphate buffer assessed as ratio of GSTA1 (unknown origin)-mediated (S)-2-amino-5-((R)-1-(carboxymethylamino)-3-(4-cyano-5-hydroxy-2-nitrophenylthio)-1-oxopropan-2-ylamino)-5-oxopentanoic acid formation from nitric oxide release pathway to GSTA1 (unknown origin)-mediated (Z)-1-(4-cyano-5-hydroxy-2-nitrophenoxy)-3,3-dimethyltriaz-1-ene 2-oxide formation from nitric oxide retained pathway at 1 uM at pH 7.4 at 37 degC after 30 mins by LC-MS/MS analysis in presence of GSH; format: ADME; conditions: pH 7.4, 0.5 h
T1 sequence (P08263 whole entry): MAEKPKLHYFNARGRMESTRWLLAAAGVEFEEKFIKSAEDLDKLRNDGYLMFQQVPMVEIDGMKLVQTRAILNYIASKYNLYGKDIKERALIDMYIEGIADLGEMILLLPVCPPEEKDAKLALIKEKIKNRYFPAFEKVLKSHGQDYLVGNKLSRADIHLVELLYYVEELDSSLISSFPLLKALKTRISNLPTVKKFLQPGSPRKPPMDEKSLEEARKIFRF
Summary of the method: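 Products analysed by LC–MS. The ratio is the NO-release-pathway product over the NO-retained-pathway phenolic product.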

HL-60 [3] = experiment: Induction of apoptosis in human HL60 cells assessed as cleavage of PARP at 10 uM after 24 hrs by Western blot analysis; format: functional, cell-based
HL-60 [4] = experiment: Induction of apoptosis in human HL60 cells assessed as activation of caspase 8 at 10 uM after 24 hrs by Western blot analysis; format: functional, cell-based
[5] = Stability of the compound in phosphate buffer assessed as first-order initial rate constant for hydrolysis at pH 7.4 at 37 degC by HPLC trapping method; format: physicochemical
[6] = target: T2, Glutathione S-transferase P (Homo sapiens, UniProt P09211); experiment: Prodrug conversion in phosphate buffer assessed as GSTP1 (unknown origin)-mediated nitric oxide release […] measured per mol of compound at pH 7.4 at 37 degC by chemiluminescence assay in presence of GSH; format: ADME
[7] = target: T2, Glutathione S-transferase P; experiment: Drug metabolism in phosphate buffer assessed as formation of GSTP1 (unknown origin)-mediated (S)-2-amino-5-((R)-1-(carboxymethylamino)-3-(4-cyano-5-(4-(methylamino)benzoyloxy)-2-nitrophenylthio)-1-oxopropan-2-ylamino)-5-oxopentanoic acid at 1 uM at pH 7.4 at 37 degC after 1 to 30 mins by LC-MS/MS analysis in presence of GSH; format: ADME; conditions: pH 7.4, 1 µM
Summary of the method: (§2)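 Test compound at 1 µM reacted with 4 mM GSH containing 4 nM GSTP1 in 0.1 M phosphate, pH 7.4, at 37 °C. Products identified by LC–MS traces taken at 60 s and 30 min.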

[8] = target: T2, Glutathione S-transferase P; experiment: Prodrug conversion in phosphate buffer assessed as GSTP1 (unknown origin)-mediated nitric oxide release at 1 uM at pH 7.4 at 37 degC after 1 to 30 mins by LC/MS-MS analysis; format: ADME; conditions: pH 7.4, 1 µM; summary of the method: as §2
HL-60 [9] = experiment: Induction of apoptosis in human HL60 cells assessed as activation of caspase 7 at 10 uM after 24 hrs by Western blot analysis; format: functional, cell-based
[10] = Stability of the compound in phosphate buffer assessed as first-order initial rate constant for hydrolysis at pH 7.4 at 25 degC by HPLC trapping method; format: physicochemical
HL-60 [11] = experiment: Cytotoxicity against human HL60 cells assessed as growth inhibition after 72 hrs by MTT assay; format: functional, cell-based; conditions: HL-60, 72 h; summary of the method: as §1
[12] = target: T2, Glutathione S-transferase P; experiment: Drug metabolism in human HL-60 cells assessed as GSTP1-mediated metabolite formation at 1 uM after 10 mins by LC-MS/MS analysis; format: ADME, cell-based; conditions: hl-60, 10 min
Summary of the method: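 HL-60 cells plated in flasks and incubated overnight at 37 °C, then treated with 1 µM compound for varying times. Cells broken by two freeze (−80 °C)/thaw (37 °C) cycles in 0.1% formic acid/acetonitrile 3:7. Precipitate spun out at 14,000g for 15 min. Supernatant filtered and analysed by LC–MS/MS on C18 with acetonitrile/water/0.1% formic acid gradient and ESI-QTOF detection.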

HL-60 [13] = experiment: Induction of SAPK/JNK phosphorylation in human HL-60 cells at 5 to 20 uM after 24 hrs by Western blot analysis

T2 sequence (P09211 whole entry): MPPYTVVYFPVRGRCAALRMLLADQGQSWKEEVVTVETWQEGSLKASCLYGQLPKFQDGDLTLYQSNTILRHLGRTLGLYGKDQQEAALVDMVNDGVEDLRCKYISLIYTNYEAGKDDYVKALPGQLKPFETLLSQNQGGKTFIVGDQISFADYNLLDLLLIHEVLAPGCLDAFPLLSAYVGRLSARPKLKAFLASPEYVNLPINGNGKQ

Compound: CNc1ccc(C(=O)Oc2cc(O/N=[N+](\[O-])N(C)C)c([N+](=O)[O-])cc2C#N)cc1
- IC50 (U-937): 6.5 µM
- K [1]: 5.1 ×10⁻³ /s
- Ratio [2]: 1
- Activity (HL-60 [3]): Active
- Activity (HL-60 [4]): Active
- K [5]: 1.1 ×10⁻⁴ /s
- NO yield [6]: > 1.9 mol/mol
- Drug metabolism [7]: metabolite_detected
- Drug metabolism [8]: metabolite_detected
- Activity (HL-60 [9]): Active
- K [10]: 0.3 ×10⁻⁵ /s
- IC50 (HL-60 [11]): 9 µM
- Drug metabolism [12]: metabolite_detected
- Activity (HL-60 [13]): Active
